The structures appear in SMILES notation.

In the first assay the test system is Mus musculus. Nature of the assay: Narcotic agonist activity using acetic acid induced writhing in the mouse upon subcutaneous administration.
Details: not given
Type of assay: functional. In short, it runs like this: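 Mouse acetic acid writhing test with subcutaneous dosing. Salt forms were given in distilled water; free bases were dissolved by adding 1 N HCl and then diluted.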
On the technique in general: In writhing tests, fewer writhes than in controls are read as antinociception.
On to `COc1ccc2c3c1O[C@H]1[C@H]4OC[C@@]4(C(O)c4ccccc4)CC4[C@@H](C2)N(C)CC[C@@]341` (stereo partly specified), for which the ED50 turned out to be 11.9 µM/kg.

Staying with this assay, now noted: Mus musculus, sc; read-out: ED50.
For `C=C[C@]1(CO)CC2C3Cc4ccc(OC)c5c4C2(CCN3C)C(O5)[C@@H]1O` (stereo partly specified), the ED50 is over 28 µmol/kg.
For the compound `COc1ccc2c3c1OC1C(=O)[C@](C)(CCCCc4ccccc4)CC4C(C2)N(CC2CC2)CCC314` (stereo partly specified), the ED50 turned out to be 2 µmol/kg.
On the same count and under the same terms, the figure for `CC[C@]1(CO)CC2C3Cc4ccc(OC)c5c4C2(CCN3C)C(O5)[C@@H]1O` (stereo partly specified) is 2.7 µmol/kg; for `COc1ccc2c3c1OC1[C@@H](O)[C@](C)(CCCCc4ccccc4)CC4C(C2)N(CC2CCC2)CCC341` (stereo partly specified) it is 11.3 µmol/kg.
Same read-out and setting: the figure for `COc1ccc2c3c1OC1[C@H](O)[C@](CO)(CCCCCc4ccccc4)CC4C(C2)N(CC2CC2)CCC341` (stereo partly specified) is 0.4 µmol/kg.
Still for that read-out and setting: the value for `COc1ccc2c3c1OC1[C@H](O)[C@](CO)(CCCCc4ccccc4)CC4C(C2)N(CC2CCC2)CCC341` (stereo partly specified) was 0.52 µmol/kg.
`COc1ccc2c3c1OC1[C@H](O)[C@](CO)(CCCCCc4ccccc4)CC4C(C2)N(C)CCC341` (stereo partly specified): the ED50 stood at 2.3 µmol/kg.
Same read-out and setting: the figure for `COc1ccc2c3c1OC1[C@H](O)[C@](CO)(CCCc4ccccc4)CC4C(C2)N(C)CCC341` (stereo partly specified) is 0.39 µmol/kg.
For the compound `COc1ccc2c3c1OC1[C@H](O)[C@@](/C=C/Cc4ccccc4)(CO)CC4C(C2)N(C)CCC341` (stereo partly specified), the ED50 came out at 1.1 µmol/kg.
Still for that read-out and setting: the value for `CN1CCC23c4c5ccc(O)c4OC2[C@H](O)[C@](CO)(CCCCCc2ccccc2)CC3C1C5` (stereo partly specified) was 12 µmol/kg.
The same measure, in the same setting: the figure for `CN1CCC23c4c5ccc(O)c4OC2[C@H](O)[C@](CO)(CCCCCCc2ccccc2)CC3C1C5` (stereo partly specified) is over 19 µmol/kg; for `COc1ccc2c3c1OC1[C@H](O)[C@](CO)(CCc4ccccc4)CC4C(C2)N(CC2CCC2)CCC341` (stereo partly specified) it is 0.7 µmol/kg; for `COc1ccc2c3c1OC1[C@H](O)[C@](CO)(CCCCCc4ccccc4)CC4C(C2)N(CC2CCC2)CCC341` (stereo partly specified) it is 0.3 µmol/kg.
Consider `OC[C@@]1(CCCCCc2ccccc2)CC2C3Cc4ccc(O)c5c4C2(CCN3CC2CC2)C(O5)[C@@H]1O` (stereo partly specified), for which the ED50 is over 19 µmol/kg.
On the same count and under the same terms, the value for `OC[C@@]1(CCCc2ccccc2)CC2C3Cc4ccc(O)c5c4C2(CCN3CC2CC2)C(O5)[C@@H]1O` (stereo partly specified) was 0.47 µmol/kg.
Same read-out and setting: the value for `OC[C@@]1(CCCc2ccccc2)CC2C3Cc4ccc(O)c5c4C2(CCN3CC2CCC2)C(O5)[C@@H]1O` (stereo partly specified) was 0.57 µmol/kg; that for `OC[C@@]1(CCCCCc2ccccc2)CC2C3Cc4ccc(O)c5c4C2(CCN3CC2CCC2)C(O5)[C@@H]1O` (stereo partly specified) was over 18 µmol/kg; that for `OC[C@@]1(CCCCc2ccccc2)CC2C3Cc4ccc(O)c5c4C2(CCN3CC2CCC2)C(O5)[C@@H]1O` (stereo partly specified) was 21.3 µmol/kg.
On the same count and under the same terms, the figure for `C[C@@]1(CCc2ccccc2)CC2C3Cc4ccc(O)c5c4C2(CCN3CC2CCC2)C(O5)C1=O` (stereo partly specified) is 0.04 µmol/kg; for `COc1ccc2c3c1OC1[C@H](O)[C@](CO)(CCCCc4ccccc4)CC4C(C2)N(CC2CC2)CCC341` (stereo partly specified) it is 0.22 µmol/kg.
`COc1ccc2c3c1OC1[C@H](O)[C@](CO)(CCc4ccccc4)CC4C(C2)N(CC2CC2)CCC341` (stereo partly specified): the ED50 was determined as 0.61 µmol/kg.
Same read-out and setting: the value for `COc1ccc2c3c1OC1[C@@H](O)[C@](C)(CCc4ccccc4)CC4C(C2)N(CC2CCC2)CCC341` (stereo partly specified) was 1 µmol/kg; that for `COc1ccc2c3c1OC1[C@H](O)[C@@](/C=C/CCCCc4ccccc4)(CO)CC4C(C2)N(C)CCC341` (stereo partly specified) was 13.9 µmol/kg.
Turning to `COc1ccc2c3c1OC1[C@@H](O)[C@](C)(CCCCc4ccccc4)CC4C(C2)N(CC2CC2)CCC341` (stereo partly specified), the ED50 is 0.5 µmol/kg.
Same read-out and setting: the figure for `CCCC[C@]1(CO)CC2C3Cc4ccc(OC)c5c4C2(CCN3C)C(O5)[C@@H]1O` (stereo partly specified) is 13.7 µmol/kg; for `COc1ccc2c3c1O[C@H]1[C@H](O)[C@](CO)(C(O)c4ccccc4)CC4[C@@H](C2)N(C)CC[C@@]341` (stereo partly specified) it is 2.3 µmol/kg; for `COc1ccc2c3c1O[C@H]1[C@H]4OC[C@@]4(C(O)c4ccccc4)CC4[C@@H](C2)N(C)CC[C@@]341` (stereo partly specified) it is 6.8 µmol/kg.
Same read-out and setting: the value for `COc1ccc2c3c1OC1[C@H]4OC[C@@]4(CCCc4ccccc4)CC4C(C2)N(CC2CCC2)CCC341` (stereo partly specified) was 4.4 µmol/kg; that for `COc1ccc2c3c1OC1[C@H]4OC[C@@]4(CCc4ccccc4)CC4C(C2)N(CC2CCC2)CCC341` (stereo partly specified) was over 16 µmol/kg.
As for `Oc1ccc2c3c1OC1[C@H]4OC[C@@]4(CCCCc4ccccc4)CC4C(C2)N(CC2CC2)CCC341` (stereo partly specified), the ED50 is 0.015 µmol/kg.
The same measure, in the same setting: the figure for `COc1ccc2c3c1OC1[C@H]4OC[C@@]4(CCCCc4ccccc4)CC4C(C2)N(CC2CCC2)CCC341` (stereo partly specified) is 2.8 µmol/kg.
Still for that read-out and setting: the value for `CN1CCC23c4c5ccc(O)c4OC2[C@H]2OC[C@@]2(CCCCCc2ccccc2)CC3C1C5` (stereo partly specified) was 0.028 µmol/kg; that for `CN1CCC23c4c5ccc(O)c4OC2[C@H]2OC[C@@]2(CCc2ccccc2)CC3C1C5` (stereo partly specified) was 0.048 µmol/kg.
In the case of `COc1ccc2c3c1OC1[C@H]4OC[C@@]4(CCCc4ccccc4)CC4C(C2)N(C)CCC341` (stereo partly specified), the ED50 is 0.046 µmol/kg.
Same read-out and setting: the value for `CN1CCC23c4c5ccc(O)c4OC2[C@H]2OC[C@@]2(CCCCc2ccccc2)CC3C1C5` (stereo partly specified) was 0.024 µmol/kg.
On the same count and under the same terms, the figure for `COc1ccc2c3c1OC1[C@H]4OC[C@@]4(CCCCCc4ccccc4)CC4C(C2)N(C)CCC341` (stereo partly specified) is 1.3 µmol/kg.
On the same count and under the same terms, the figure for `COc1ccc2c3c1OC1[C@H]4OC[C@@]4(CCc4ccccc4)CC4C(C2)N(C)CCC341` (stereo partly specified) is 0.9 µmol/kg.
For the compound `Oc1ccc2c3c1OC1[C@H]4OC[C@@]4(CCCc4ccccc4)CC4C(C2)N(CC2CCC2)CCC341` (stereo partly specified), the ED50 is 0.06 µmol/kg.
Same read-out and setting: the figure for `CN1CCC23c4c5ccc(O)c4OC2[C@H]2OC[C@@]2(CCCc2ccccc2)CC3C1C5` (stereo partly specified) is 0.019 µmol/kg.
The same measure, in the same setting: the value for `COc1ccc2c3c1OC1[C@H]4OC[C@@]4(CCCCc4ccccc4)CC4C(C2)N(C)CCC341` (stereo partly specified) was 0.005 µmol/kg; that for `COc1ccc2c3c1OC1[C@H]4OC[C@@]4(CCCCc4ccccc4)CC4C(C2)N(CC2CC2)CCC341` (stereo partly specified) was 0.61 µmol/kg.
The same measure, in the same setting: the figure for `COc1ccc2c3c1OC1[C@H](O)[C@](CO)(CCCCCCc4ccccc4)CC4C(C2)N(C)CCC341` (stereo partly specified) is 4.5 µmol/kg; for `COc1ccc2c3c1OC1[C@H](O)[C@](CO)(CCCCc4ccccc4)CC4C(C2)N(C)CCC341` (stereo partly specified) it is 0.014 µmol/kg.
On to `OC[C@@]1(CCCCc2ccccc2)CC2C3Cc4ccc(O)c5c4C2(CCN3CC2CC2)C(O5)[C@@H]1O` (stereo partly specified), for which the ED50 turned out to be 11 µmol/kg.
Same read-out and setting: the value for `C[C@@]1(CCCCc2ccccc2)CC2C3Cc4ccc(O)c5c4C2(CCN3CC2CC2)C(O5)C1=O` (stereo partly specified) was 0.11 µmol/kg; that for `COc1ccc2c3c1OC1[C@H](O)[C@@](C=CCCCc4ccccc4)(CO)CC4C(C2)N(C)CCC341` (stereo partly specified) was 4 µmol/kg; that for `OC[C@@]1(CCc2ccccc2)CC2C3Cc4ccc(O)c5c4C2(CCN3CC2CC2)C(O5)[C@@H]1O` (stereo partly specified) was 0.95 µmol/kg.
On the same count and under the same terms, the figure for `CN1CCC23c4c5ccc(O)c4OC2[C@H](O)[C@](CO)(CCCCc2ccccc2)CC3C1C5` (stereo partly specified) is 0.003 µmol/kg.
On the same count and under the same terms, the figure for `COc1ccc2c3c1OC1C(=O)[C@](C)(CCc4ccccc4)CC4C(C2)N(CC2CCC2)CCC314` (stereo partly specified) is 0.19 µmol/kg; for `COc1ccc2c3c1OC1[C@H](O)[C@](CO)(CCCc4ccccc4)CC4C(C2)N(CC2CC2)CCC341` (stereo partly specified) it is 0.13 µmol/kg; for `COc1ccc2c3c1OC1[C@H](O)[C@](CO)(CCCc4ccccc4)CC4C(C2)N(CC2CCC2)CCC341` (stereo partly specified) it is 0.04 µmol/kg.
`C[C@@]1(CCCCc2ccccc2)CC2C3Cc4ccc(O)c5c4C2(CCN3CC2CCC2)C(O5)C1=O` (stereo partly specified): the ED50 stood at 0.17 µmol/kg.
Still for that read-out and setting: the value for `COc1ccc2c3c1OC1C(=O)[C@](C)(CCCCc4ccccc4)CC4C(C2)N(CC2CCC2)CCC314` (stereo partly specified) was 5.6 µmol/kg; that for `CN1CCC23c4c5ccc(O)c4OC2[C@H](O)[C@](CO)(CCc2ccccc2)CC3C1C5` (stereo partly specified) was 0.004 µmol/kg; that for `COc1ccc2c3c1OC1[C@H](O)[C@](CO)(CCc4ccccc4)CC4C(C2)N(C)CCC341` (stereo partly specified) was 0.028 µmol/kg.
As for `CN1CCC23c4c5ccc(O)c4OC2[C@H](O)[C@](CO)(CCCc2ccccc2)CC3C1C5` (stereo partly specified), the ED50 came to 0.85 µmol/kg.
As to `OC[C@@]1(CCc2ccccc2)CC2C3Cc4ccc(O)c5c4C2(CCN3CC2CCC2)C(O5)[C@@H]1O` (stereo partly specified), the ED50 came out at 2.5 µmol/kg.
With `CCCC[C@]1(CO)CC2C3Cc4ccc(O)c5c4C2(CCN3C)C(O5)[C@@H]1O` (stereo partly specified), the ED50 came to 0.56 µmol/kg.
The same measure, in the same setting: the figure for `COc1ccc2c3c1OC1C4OC[C@@]4(CCc4ccccc4)CC4C(C2)N(CC2CC2)CCC341` (single isomer, unassigned) is 0.57 µmol/kg.
As to `Oc1ccc2c3c1OC1C4OC[C@@]4(CCc4ccccc4)CC4C(C2)N(CC2CCC2)CCC341` (single isomer, unassigned), the ED50 was found to be 0.39 µmol/kg.
Still for that read-out and setting: the figure for `Oc1ccc2c3c1OC1C4OC[C@@]4(CCCc4ccccc4)CC4C(C2)N(CC2CC2)CCC341` (single isomer, unassigned) is 0.003 µmol/kg; for `Oc1ccc2c3c1OC1C4OC[C@@]4(CCCCc4ccccc4)CC4C(C2)N(CC2CCC2)CCC341` (single isomer, unassigned) it is 0.05 µmol/kg.
Still for that read-out and setting: the figure for `Oc1ccc2c3c1OC1C4OC[C@@]4(CCc4ccccc4)CC4C(C2)N(CC2CC2)CCC341` (single isomer, unassigned) is 0.04 µmol/kg.
On the same count and under the same terms, the figure for `COc1ccc2c3c1O[C@H]1[C@@H](O)C=C[C@H]4[C@@H](C2)N(C)CC[C@@]341` [CODEINE] is 10.3 µmol/kg; for `COc1ccc2c3c1O[C@H]1C(=O)CC[C@H]4[C@@H](C2)N(C)CC[C@]314` [HYDROCODONE] it is 2.4 µmol/kg.

These data come from ChEMBL document CHEMBL1122246, “Analgesic narcotic antagonists. 15. Potent narcotic agonist 7 beta-(arylalkyl)-4,5 alpha-epoxymorphinans” (1983).
